The source of these data is ChEMBL document CHEMBL1154539, “Identification of small molecules that inhibit GSK-3beta through virtual screening” (Bioorg Med Chem Lett, 2009).

Molecules are shown by their SMILES. Active and inactive are the calls of the source. No cut-off for these calls is given here.

Test [1] deals with T1, Glycogen synthase kinase-3 beta (Homo sapiens, UniProt P49841). The experiment in a line: Inhibition of GSK3-beta by Z'-LYTE kinase assay. The gist of the method:
(§1)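 Z'-LYTE fluorescence-ratio (FRET) kinase assay with GSK-3β and its peptide substrate. Relative inhibition was plotted against increasing compound concentrations and IC50 taken from the inhibition curves. […] is percent inhibition at a single 10 µM compound concentration.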
Target sequence in this assay (P49841 whole entry): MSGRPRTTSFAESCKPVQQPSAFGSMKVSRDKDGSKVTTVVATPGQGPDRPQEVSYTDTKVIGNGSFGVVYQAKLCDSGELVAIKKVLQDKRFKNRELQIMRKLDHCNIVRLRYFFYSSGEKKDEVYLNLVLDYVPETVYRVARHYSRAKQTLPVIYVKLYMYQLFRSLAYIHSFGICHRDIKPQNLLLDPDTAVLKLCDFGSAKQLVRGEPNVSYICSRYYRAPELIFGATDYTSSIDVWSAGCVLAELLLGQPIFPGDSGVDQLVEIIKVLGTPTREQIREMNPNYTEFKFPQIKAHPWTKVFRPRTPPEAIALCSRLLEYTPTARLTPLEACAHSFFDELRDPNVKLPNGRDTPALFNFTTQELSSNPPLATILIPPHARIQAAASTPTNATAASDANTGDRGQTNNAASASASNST

In test [2] the target is Cyclin-dependent kinase 1 (Homo sapiens) (UniProt P06493). The experiment in a line: Inhibition of CDK1 at 100 uM.
Chain of Cyclin-dependent kinase 1 (Homo sapiens) (P06493 whole entry, looked up): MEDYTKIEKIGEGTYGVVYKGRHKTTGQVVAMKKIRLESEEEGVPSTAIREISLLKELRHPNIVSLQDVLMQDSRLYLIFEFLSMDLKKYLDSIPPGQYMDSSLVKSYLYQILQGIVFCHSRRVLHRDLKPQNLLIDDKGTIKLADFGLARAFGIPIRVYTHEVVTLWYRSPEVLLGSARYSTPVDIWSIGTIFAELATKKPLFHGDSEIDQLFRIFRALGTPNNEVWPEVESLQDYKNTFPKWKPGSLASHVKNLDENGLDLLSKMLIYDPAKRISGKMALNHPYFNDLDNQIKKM
For test [3], the target named is T2, Protein kinase C alpha type (Homo sapiens, UniProt P17252). The experiment in a line: Inhibition of PKCalpha. In outline: (§2)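 Counter-screen kinases (PKA, CSNK2, PKC, CDK1) were run under near-identical reaction conditions per the manufacturer's instructions, each with its own suitable substrate. Values are percent inhibition at a single 100 µM compound concentration, or IC50 in µM.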

Test [4] can be described thus: Inhibition of PKA at 100 uM.
In test [5] the target is T1, Glycogen synthase kinase-3 beta. The experiment in a line: Inhibition of GSK3-beta at 10 uM by Z'-LYTE kinase assay. The gist of the method:
as §1
Target sequence in this assay (P49841 whole entry, looked up): as the sequence (P49841 whole entry) above

The target in test [6] is T2, Protein kinase C alpha type. The experiment in a line: Inhibition of PKCalpha at 100 uM.
Test [7] can be described thus: Inhibition of CSNK2 at 100 uM.
Test [8] has as its target T1, Glycogen synthase kinase-3 beta. The experiment in a line: Inhibition of GSK3-beta by ATP competitive inhibition based assay. In outline: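 GSK-3β enzyme velocity was measured with substrate across various ATP levels at increasing inhibitor concentrations. Mode of inhibition was read from Lineweaver–Burk double-reciprocal plots.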
Target sequence in this assay (P49841 whole entry, looked up): as the sequence (P49841 whole entry) above
Test [9] is described as follows: Inhibition of PKA. In outline: as §2
The target in test [10] is T1, Glycogen synthase kinase-3 beta. The experiment in a line: Inhibition of GSK3-beta in myoblasts assessed as beta-casein accumulation at 2 uM after 3 hrs by immunoblot. The conditions noted are these: in the assay text read “beta-catenin” for “beta-casein”. In outline: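 C2C12 myoblasts plated at 5 × 10⁵ were exposed to compound at 2 µM for 3 h. Cells were lysed for total protein, run on SDS–PAGE and immunoblotted with anti-β-catenin antibody.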
Target sequence in this assay (P49841 whole entry, looked up): as the sequence (P49841 whole entry) above
(A western blot detects proteins with antibodies after separation by electrophoresis.)

Consider `CCn1sc(=O)n(Cc2ccccc2)c1=O`, for which the IC50 amounted to 7.15 µM in test [1] and 13.8 µM in test [3]. Besides, the inhibition was 15% in test [2]; 30% in test [4]; 65% in [5]; 88% in [6]; 30% in [7].
For the molecule `CCOC(=O)Cn1sc(=O)n(-c2cccc(C(=O)OCC)c2)c1=O`, the IC50 was found to be 0.467 µM in [1], 5.3 µM in test [3] and 2.2 µM in [9]. Moreover, the inhibition in test [2] was 18%; in test [4] it was 87%; in test [5], 84%; in [6], 89%; in [7] it was 21%. Further, the result in test [8] and in [10] was Active.
In the case of `O=c1sn(CCc2ccccc2)c(=O)n1Cc1ccc(F)cc1`, the 50% inhibitory concentration (IC50) in [1] is 1.86 µM; in test [3] it was 38.7 µM. The inhibition in [2] came out at 20%; in test [4], 20%; in [5], 80%; in test [6], 51%; in test [7], 31%.
Consider `CCOC(=O)Cn1sc(=O)n(-c2ccc(C(=O)OCC)cc2)c1=O`, for which the 50% inhibitory concentration (IC50) in test [1] was 1.01 µM; in [3] it was 48.3 µM; in test [9], 6.9 µM. The inhibition amounted to 12% in test [2]; 81% in [4]; 75% in test [5]; 78% in test [6]; 36% in test [7].
Consider `CCOC(=O)Cn1sc(=O)n(CC(=O)N2CCCCC2)c1=O`, for which the half-maximal inhibitory concentration (IC50) in test [1] stood at 0.539 µM; in test [3] it was 4.1 µM; in test [9], 17 µM. For the same molecule, the inhibition is 15% in test [2]; 75% in [4]; 65% in test [5]; 93% in test [6]; 21% in test [7].
Regarding `O=c1sn(-c2ccccc2)c(=O)n1CCCl`, the values for the IC50 in [1] and in [3] were 0.548 µM and 5.8 µM, respectively. Also, the inhibition in [2] was found to be 0%; in test [4], 35%; in test [5], 74%; in test [6], 84%; in [7], 17%. Besides, the outcome in test [8] was Active.

What is called IC50 is the concentration that inhibits the measured activity by half. Lower therefore signals higher potency. A word on the inhibition: it is the relative decrease from the control value, in per cent. A higher inhibition goes with a response far below the control.
